ChEMBL document CHEMBL4732208, “Discovery of novel N-alkylcytidines as promising antimicrobial agents” (Eur J Med Chem, 2021)
Values after ≈ are worked out from the molar mass of the structure shown. Active and inactive are the calls of the source. The calls are words filed in the database; no cut-off is given here.

What was measured:
[1] = test system: Micrococcus luteus; assay: Antibacterial activity against Micrococcus luteus NCTC 8340; assay type: functional
In short: (§1)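 Strains grown in modified Gause's nutrient medium N 2, inoculum 10⁶ cells/ml. Test compound dissolved in 50% aqueous methanol, added at ten volume percent of the medium. Growth controls: medium without additions, medium with solvent mixture, and clinical antibiotics (amikacin, ciprofloxacin, isoniazid, rifampicin, oxacillin, vancomycin).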

[2] = test system: Staphylococcus aureus; assay: Antibacterial activity against Staphylococcus aureus INA 00761; assay type: functional; in short: as §1
[3] = test system: Bacillus subtilis; assay: Antibacterial activity against Bacillus subtilis ATCC 6633; assay type: functional; in short: as §1
[4] = test system: Mycolicibacterium smegmatis; assay: Antibacterial activity against Mycobacterium smegmatis VKPM Ac-1339; assay type: functional; in short: as §1
[5] = test system: Mycolicibacterium smegmatis; assay: Antibacterial activity against Mycobacterium smegmatis mc2155; assay type: functional
In short: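 Strains were grown in modified Gause's nutrient medium N 2 at 10⁶ cells/ml. The compound was dissolved in 50% aqueous methanol and added at 10 volume percent of the medium. Controls were untreated cultures, medium with the solvent mixture, and clinical antibiotics.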

[6] = test system: Staphylococcus aureus; assay: Antibacterial activity against Staphylococcus aureus FDA 209 P; assay type: functional; in short: as §1
[7] = test system: Simplicillium lamellicola; assay: Antifungal activity against Simplicilium-lamellicola SRX772919 STG-96 assessed as reduction in fungal growth at 0.1 to 3.5 mM measured for 24 days by drop dilution assay relative to control; assay type: functional; settings: dose 0.1-3.5 mM, time 24.0 day
In short: (§2)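 Drop-dilution method. Suspension plated on CDA with or without compound (screening range 0.1–3.5 mM); 5-fluorocytosine positive control. Incubated at 26 °C. Inhibition % = (Dc−Dt)/Dc × 100 from colony diameters; triplicate, repeated at least twice.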

[8] = test system: Microascus paisii; assay: Antifungal activity against Microascus-paisii SRX7729192 STG-103 assessed as reduction in fungal growth at 0.1 to 3.5 mM measured for 24 days by drop dilution assay relative to control; assay type: functional; settings: dose 0.1-3.5 mM, time 24.0 day; in short: as §2
[9] = test system: Aspergillus amoenus; assay: Antifungal activity against Aspergillus-amoenus SRX7729194 STG-106 assessed as reduction in fungal growth at 0.1 to 3.5 mM measured for 24 days by drop dilution assay relative to control; assay type: functional; settings: dose 0.1-3.5 mM, time 24.0 day; in short: as §2
[10] = test system: Cladosporium halotolerans; assay: Antifungal activity against Cladosporium-halotolerans SRX7729178 STG-52B assessed as reduction in fungal growth at 0.1 to 3.5 mM measured for 24 days by drop dilution assay relative to control; assay type: functional; settings: dose 0.1-3.5 mM, time 24.0 day; in short: as §2
[11] = test system: Aspergillus versicolor; assay: Antifungal activity against Aspergillus versicolor SRX7729182 STG-25G assessed as reduction in fungal growth at 0.1 to 3.5 mM measured for 24 days by drop dilution assay relative to control; assay type: functional; settings: dose 0.1-3.5 mM, time 24.0 day; in short: as §2
[12] = test system: Cladosporium parahalotolerans; assay: Antifungal activity against Cladosporium-parahalotolerans SRX7729188 STG-93B assessed as reduction in fungal growth at 0.1 to 3.5 mM measured for 24 days by drop dilution assay relative to control; assay type: functional; settings: dose 0.1-3.5 mM, time 24.0 day; in short: as §2
[13] = test system: Alternaria chartarum; assay: Antifungal activity against Ulocladium chartarum SRX7729176 STG-36 assessed as reduction in fungal growth at 0.1 to 3.5 mM measured for 24 days by drop dilution assay relative to control; assay type: functional; settings: dose 0.1-3.5 mM, time 24.0 day; in short: as §2
[14] = test system: Aspergillus; assay: Antifungal activity against Aspergillus SRX7729186 STG-93W assessed as reduction in fungal growth at 0.1 to 3.5 mM measured for 24 days by drop dilution assay relative to control; assay type: functional; settings: dose 0.1-3.5 mM, time 24.0 day; in short: as §2
[15] = test system: Aspergillus versicolor; assay: Antifungal activity against Aspergillus versicolor SRX7729174 STG-25G assessed as reduction in fungal growth at 0.1 to 3.5 mM measured for 24 days by drop dilution assay relative to control; assay type: functional; settings: dose 0.1-3.5 mM, time 24.0 day; in short: as §2
[16] = test system: Aspergillus creber; assay: Antifungal activity against Aspergillus-creber SRX7729180 STG-57 assessed as reduction in fungal growth at 0.1 to 3.5 mM measured for 24 days by drop dilution assay relative to control; assay type: functional; settings: dose 0.1-3.5 mM, time 24.0 day; in short: as §2
[17] = test system: Leuconostoc mesenteroides; assay: Antibacterial activity against Leuconostoc mesenteroides VKPM B-4177; assay type: functional; in short: as §1
[18] = Cytotoxicity against human A549 cells by MTT assay; assay type: cell-based
In short: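 Adherent A549 cells passaged in DMEM with 10% fetal calf serum and 2 mM glutamine, at 37 °C, 5% CO2, 90% humidity. MTT test. CC50 is the concentration that inhibits culture growth by 50%.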

[19] = Chemical stability of compound in pH 9 at 5 mg measured after 24 hrs by TLC analysis; assay type: physicochemical; settings: pH 9, 24 h
In short: (§3)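 Compound incubated at 37 °C in 0.2 M glycine/HCl (pH 2.2), 0.1 M potassium phosphate (pH 7.5) or 0.2 M glycine/NaOH (pH 9.0). Followed for 24 h and up to over a week.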

[20] = Chemical stability of compound in pH 2.2 at 5 mg measured after 7 days by TLC analysis; assay type: physicochemical; settings: pH 2.2, 168 h, time 7 day; in short: as §3
[21] = Chemical stability of compound in pH 7.5 at 5 mg measured after 7 days by TLC analysis; assay type: physicochemical; settings: pH 7.5, 168 h, time 7 day; in short: as §3
[22] = Aqueous solubility of compound; assay type: physicochemical; settings: buffer
[23] = Metabolic stability in human serum assessed as half life at 100 mM measured for 24 hrs by HPLC/TLC analysis; assay type: ADME, cell-free

## NCC[C@H](O)C(=O)N[C@@H]1C[C@H](N)[C@@H](O[C@H]2O[C@H](CN)[C@@H](O)[C@H](O)[C@H]2O)[C@H](O)[C@H]1O[C@H]1O[C@H](CO)[C@@H](O)[C@H](N)[C@H]1O [AMIKACIN]
[1]
  MIC: 1 µM (≈ 0.586 µg/mL)
[2]
  MIC: 5 µM (≈ 2.93 µg/mL)
[3]
  MIC: 7 µM (≈ 4.1 µg/mL)
[4]
  MIC: 29 µM (≈ 17 µg/mL)
[5]
  MIC: 50 µM (≈ 29.3 µg/mL)
[6]
  MIC: 3.4 µM (≈ 1.99 µg/mL)

## Nc1nc(=O)[nH]cc1F
[7]
  inhibition: Active
[8]
  inhibition: Active
[9]
  inhibition: Active
[10]
  inhibition: Active
[11]
  inhibition: Active
[12]
  inhibition: Active
[13]
  inhibition: Active
[14]
  inhibition: Active
[15]
  inhibition: Active
[16]
  inhibition: Active

## CCCCCCCCCCCCNc1ccn([C@H]2C[C@H](O)[C@@H](CO)O2)c(=O)n1
[1]
  MIC: 70 µM (≈ 27.7 µg/mL)
[17]
  MIC: 70 µM (≈ 27.7 µg/mL)
[2]
  MIC: 70 µM (≈ 27.7 µg/mL)
[3]
  MIC: 70 µM (≈ 27.7 µg/mL)
[4]
  MIC: 70 µM (≈ 27.7 µg/mL)
[5]
  MIC: 70 µM (≈ 27.7 µg/mL)
[18]
  CC50: 100 µM
[6]
  MIC: 70 µM (≈ 27.7 µg/mL)

## O=c1nc(NCCCCc2ccccc2)ccn1[C@H]1C[C@H](O)[C@@H](CO)O1
[1]
  MIC: > 200 µM
[17]
  MIC: > 200 µM
[2]
  MIC: > 200 µM
[3]
  MIC: > 200 µM
[4]
  MIC: > 200 µM
[5]
  MIC: > 200 µM
[18]
  CC50: 90 µM
[6]
  MIC: > 200 µM

## Cc1onc(-c2ccccc2)c1C(=O)N[C@@H]1C(=O)N2[C@@H]1SC(C)(C)[C@@H]2C(=O)O [OXACILLIN]
[2]
  MIC: 80 µM (≈ 32.1 µg/mL)
[6]
  MIC: 2.5 µM (≈ 1 µg/mL)

## CCCCCCCCCCNc1ccn([C@H]2C[C@H](O)[C@@H](CO)O2)c(=O)n1
[1]
  MIC: 140 µM (≈ 51.4 µg/mL)
[17]
  MIC: 140 µM (≈ 51.4 µg/mL)
[2]
  MIC: > 140 µM
[3]
  MIC: 140 µM (≈ 51.4 µg/mL)
[4]
  MIC: 140 µM (≈ 51.4 µg/mL)
[5]
  MIC: 140 µM (≈ 51.4 µg/mL)
[18]
  CC50: 200 µM
[6]
  MIC: > 140 µM

## CCCCCCCCCCNc1nc(=O)n([C@H]2C[C@H](OC(=O)OCCOCCOCCO)[C@@H](CO)O2)cc1C
[1]
  MIC: > 45 µM
[17]
  MIC: 90 µM (≈ 50.2 µg/mL)
[9]
  inhibition: inactive
[2]
  MIC: 54 µM (≈ 30.1 µg/mL)
[19]
  Stabilty: Stable
[3]
  MIC: 90 µM (≈ 50.2 µg/mL)
[10]
  inhibition: inactive
[11]
  inhibition: inactive
[12]
  inhibition: inactive
[13]
  inhibition: inactive
[4]
  MIC: 54 µM (≈ 30.1 µg/mL)
[20]
  Stabilty: Stable
[14]
  inhibition: inactive
[5]
  MIC: 54 µM (≈ 30.1 µg/mL)
[18]
  CC50: 90 µM
[21]
  Stabilty: Stable
[6]
  MIC: 54 µM (≈ 30.1 µg/mL)
[15]
  inhibition: inactive
[22]
  solubility: Soluble
[16]
  inhibition: inactive
[23]
  half-life: ≥ 24 h

## CCCCCCCCNc1ccn([C@@H]2O[C@H](CO)[C@@H](O)[C@H]2O)c(=O)n1
[1]
  MIC: > 200 µM
[17]
  MIC: > 200 µM
[2]
  MIC: > 200 µM
[3]
  MIC: > 200 µM
[4]
  MIC: > 200 µM
[5]
  MIC: > 200 µM
[18]
  CC50: 90 µM
[6]
  MIC: > 200 µM

## CCCCCCCCCCCCCCNc1ccn([C@H]2C[C@H](O)[C@@H](CO)O2)c(=O)n1
[1]
  MIC: > 200 µM
[17]
  MIC: > 200 µM
[2]
  MIC: > 200 µM
[3]
  MIC: > 200 µM
[4]
  MIC: > 200 µM
[5]
  MIC: > 200 µM
[18]
  CC50: 90 µM
[6]
  MIC: > 200 µM

## CCCCCCCCCCNc1ccn([C@@H]2O[C@H](CO)[C@@H](O)[C@H]2O)c(=O)n1
[1]
  MIC: > 200 µM
[17]
  MIC: > 200 µM
[2]
  MIC: > 200 µM
[3]
  MIC: > 200 µM
[4]
  MIC: > 200 µM
[5]
  MIC: > 200 µM
[18]
  CC50: 90 µM
[6]
  MIC: > 200 µM

## COCCOCCOCCNc1nc(=O)n([C@H]2C[C@H](O)[C@@H](CO)O2)cc1C
[1]
  MIC: > 200 µM
[17]
  MIC: > 200 µM
[2]
  MIC: > 200 µM
[3]
  MIC: > 200 µM
[4]
  MIC: > 200 µM
[5]
  MIC: > 200 µM
[18]
  CC50: 90 µM
[6]
  MIC: > 200 µM
